Source: ChEMBL document CHEMBL4627406, “Amino Acids Bearing Aromatic or Heteroaromatic Substituents as a New Class of Ligands for the Lysosomal Sialic Acid Transporter Sialin” (J Med Chem, 2020)
The source made the active and inactive calls. No cut-off for these calls is given here.

Assays:
[1] = biological target: T1, Sialin (Homo sapiens) (UniProt Q9NRA2); assay: Inhibition of human recombinant-Sialin expressed in HEK293 cells assessed as reduction in [3H]Neu5Ac uptake at 30 uM incubated for 15 mins by liquid scintillation counting method; assay type: cell-based
T1 sequence (whole entry): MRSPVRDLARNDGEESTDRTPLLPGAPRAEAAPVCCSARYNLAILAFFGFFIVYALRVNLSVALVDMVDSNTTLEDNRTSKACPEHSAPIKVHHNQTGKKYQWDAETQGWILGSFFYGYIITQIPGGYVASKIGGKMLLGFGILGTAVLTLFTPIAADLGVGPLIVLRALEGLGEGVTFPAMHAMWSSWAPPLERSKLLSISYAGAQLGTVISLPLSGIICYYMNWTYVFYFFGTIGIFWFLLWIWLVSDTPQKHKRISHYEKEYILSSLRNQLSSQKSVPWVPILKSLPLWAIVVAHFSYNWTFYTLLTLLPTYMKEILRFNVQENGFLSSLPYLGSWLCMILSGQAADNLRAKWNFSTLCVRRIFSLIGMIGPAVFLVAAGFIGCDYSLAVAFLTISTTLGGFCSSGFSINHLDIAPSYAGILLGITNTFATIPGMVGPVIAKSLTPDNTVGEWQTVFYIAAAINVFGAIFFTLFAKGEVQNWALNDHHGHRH
In short: (§1)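 HEK293 cells expressing EGFP-human sialin L22G/L23G (sorting mutant at the plasma membrane), assayed 2 days after lipofection. Uptake of [3H]Neu5Ac (12.5 nM) over 15 min at room temperature in MES-Na+ pH 5.0 with inhibitor added together with tracer. Cells washed twice ice-cold, radioactivity counted by liquid scintillation. Dose-response run in triplicate, two to three independent experiments.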

[2] = biological target: T1, Sialin (Homo sapiens); assay: Inhibition of human recombinant-Sialin expressed in HEK293 cells assessed as reduction in [3H]Neu5Ac uptake at 30 to 300 uM incubated for 15 mins by liquid scintillation counting method; assay type: cell-based; in short: as §1
[3] = biological target: T1, Sialin (Homo sapiens); assay: Inhibition of human recombinant-Sialin expressed in HEK293 cells assessed as reduction in [3H]Neu5Ac transport at 120 uM pre-incubated for 15 mins at pH 5.5 followed by 15 or 30 mins wash at pH 7 at room temperature by liquid scintillation counting method relative to control; assay type: cell-based
[4] = test system: HEK293; assay: Substrate activity at EGFP-fused human Sialin L22G/L23G mutant expressed in HEK293 cells in acidic medium using tritiated compound at 2 to 100 uM by liquid scintillation counting method; assay type: cell-based
In short: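 [3H]-labelled test ligand uptake measured in HEK293 cells expressing EGFP-sialin L22G/L23G versus mock (EGFP) cells, as for Neu5Ac uptake, using 2 μM tracer. For comparison, [3H]Neu5Ac was measured at 100 μM. Acidic MES pH 5.0 medium, liquid scintillation counting.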

[5] = biological target: T2, Cystinosin (Homo sapiens) (UniProt O60931); assay: Inhibition of human cystinosin at 100 uM relative to control
T2 sequence (whole entry): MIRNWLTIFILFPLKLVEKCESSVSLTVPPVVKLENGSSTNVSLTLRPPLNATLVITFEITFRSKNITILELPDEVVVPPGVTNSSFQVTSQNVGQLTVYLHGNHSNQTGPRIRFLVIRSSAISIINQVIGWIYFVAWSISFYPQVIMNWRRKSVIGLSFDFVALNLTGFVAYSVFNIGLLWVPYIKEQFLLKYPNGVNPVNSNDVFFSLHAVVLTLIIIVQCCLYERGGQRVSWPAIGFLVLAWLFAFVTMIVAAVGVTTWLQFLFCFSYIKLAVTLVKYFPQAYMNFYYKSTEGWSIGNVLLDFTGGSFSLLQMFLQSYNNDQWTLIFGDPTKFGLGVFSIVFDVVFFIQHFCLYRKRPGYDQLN
In short: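 Human cystinosin and rat LYAAT1 expressed at the plasma membrane of HEK293 cells, assayed one day after lipofection in MES-Na+ pH 5.0. Substrates were [14C]cystine (20 μM) for cystinosin and [3H]proline (100 μM) for LYAAT1. Test agent present during uptake, run in parallel with sialin. Triplicate measurements, three independent experiments.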

[6] = biological target: T1, Sialin (Homo sapiens); assay: Non-competitive inhibition of human recombinant-Sialin expressed in HEK293 cells assessed as reduction in Vmax for [3H]Neu5Ac uptake at 10 uM incubated for 15 mins by liquid scintillation counting method relative to control; assay type: cell-based
[7] = biological target: Proton-coupled amino acid transporter 1 (Homo sapiens) (UniProt Q7Z2H8); assay: Inhibition of human LYAAT1 at 100 uM relative to control
Sequence of Proton-coupled amino acid transporter 1 (Homo sapiens) (Q7Z2H8 whole entry): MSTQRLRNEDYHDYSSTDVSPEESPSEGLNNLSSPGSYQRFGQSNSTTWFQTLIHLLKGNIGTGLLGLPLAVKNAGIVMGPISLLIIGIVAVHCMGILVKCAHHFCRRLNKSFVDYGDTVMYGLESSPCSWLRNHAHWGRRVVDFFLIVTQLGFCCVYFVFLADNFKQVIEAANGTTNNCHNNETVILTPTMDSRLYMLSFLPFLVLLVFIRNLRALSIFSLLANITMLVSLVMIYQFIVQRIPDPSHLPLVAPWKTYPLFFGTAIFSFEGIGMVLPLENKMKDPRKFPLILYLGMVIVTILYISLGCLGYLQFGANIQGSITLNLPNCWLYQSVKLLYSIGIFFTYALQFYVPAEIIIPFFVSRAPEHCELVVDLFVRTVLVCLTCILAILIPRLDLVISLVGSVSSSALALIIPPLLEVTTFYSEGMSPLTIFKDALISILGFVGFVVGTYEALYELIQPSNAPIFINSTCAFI

[8] = biological target: T1, Sialin (Homo sapiens); assay: Inhibition of human recombinant-Sialin expressed in HEK293 cells assessed as reduction in [3H]Neu5Ac uptake at 100 uM incubated for 15 mins by liquid scintillation counting method; assay type: cell-based; in short: as §1
[9] = biological target: T1, Sialin (Homo sapiens); assay: Inhibition of human recombinant-Sialin expressed in HEK293 cells assessed as reduction in [3H]Neu5Ac transport pre-incubated for 15 mins at pH 5.5 followed by 15 mins wash at pH 7 at room temperature by liquid scintillation counting method relative to control; assay type: cell-based
[10] = biological target: T1, Sialin (Homo sapiens); assay: Ratio of Km for Neu5Ac to Ic50 for test compound for inhibition of human recombinant-Sialin expressed in HEK293 cells assessed as reduction in [3H]Neu5Ac uptake at 30 to 300 uM incubated for 15 mins by liquid scintillation counting method; assay type: cell-based
[11] = biological target: T1, Sialin (Homo sapiens); assay: Trans-stimulation of human recombinant-Sialin expressed in HEK293 cells assessed as [3H]Neu5Ac transport at 5 mM pre-incubated for 15 mins at pH 5.5 followed by 15 or 30 mins wash at pH 7 at room temperature by liquid scintillation counting method; assay type: cell-based
[12] = test system: HEK293; assay: Substrate activity mRFP-tagged human recombinant-Sialin L22G/L23G mutant expressed in HEK293 cells assessed as induction of cytosolic acidification by measuring E2GFP fluorescence at 10 mM at pH 5.5; assay type: cell-based
In short: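 HEK293 cells co-expressing the ratiometric pH probe E2GFP and mRFP-tagged human sialin L22G/L23G. Cytosolic acidification from sialin-mediated H+ co-transport was read by E2GFP fluorescence after application at pH 5.5 of Neu5Ac (10 mM) or test ligand (30 μM).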

Structure (SMILES)	inhibition [1]	inhibition [2]	further results
CC(C)(C)SC[C@H](NC(=O)OCC1c2ccccc2-c2ccccc21)C(=O)O	Active	–	–
O=C(NCCCC[C@H](NC(=O)OCC1c2ccccc2-c2ccccc21)C(=O)O)OCc1ccccc1	–	Active	–
CC(C)(C)OC(=O)C[C@H](NC(=O)OCC1c2ccccc2-c2ccccc21)C(=O)O	Active	–	–
O=C(N[C@@H](Cc1ccccc1)C(=O)O)OCC1c2ccccc2-c2ccccc21	Active	–	–
O=C(O)[C@@H]1OCCOCCO[C@@H](C(=O)O)[C@H](C(=O)O)OCCOCCO[C@H]1C(=O)O	–	Active	–
O=C(OCc1cc(=O)oc2cc(O)ccc12)OCC1c2ccccc2-c2ccccc21	inactive	–	–
CC(C)C[C@H](NC(=O)OCC1c2ccccc2-c2ccccc21)C(=O)O	Active	Dose-dependent effect	inhibition [3]: 55%; Activity [4]: inactive; inhibition [5]: Active; inhibition [6]: 56%; inhibition [7]: Active; inhibition [8]: 100%
O=C(NCCCC[C@H](NC(=O)OCc1cc(=O)oc2cc(O)ccc12)C(=O)O)OCc1ccccc1	Active	–	–
O=C(N[C@@H](CSCc1cc(=O)oc2cc(O)c(Cl)cc12)C(=O)O)OCC1c2ccccc2-c2ccccc21	Active	Dose-dependent effect	–
CC(C)C[C@H](NC(=O)N1CCCCCC1)C(=O)N[C@H](Cc1cn(C)c2ccccc12)C(=O)N[C@H](Cc1ccccn1)C(=O)O	–	–	inhibition [9]: inactive; Ratio [10]: 50
CC(=O)N[C@H]1[C@H]([C@H](O)[C@H](O)CO)OC(O)(C(=O)O)C[C@@H]1O (stereo partly specified)	–	Active	Activity [11]: 130%; Activity [4]: Active; Activity [12]: Active
CC(C)CC(NC(=O)OCC1c2ccccc2-c2ccccc21)C(=O)O (stereo unspecified)	Active	–	–
COC(=O)CC[C@H](NC(=O)OCC1c2ccccc2-c2ccccc21)C(=O)O	Active	Dose-dependent effect	–
CC[C@H](C)[C@H](NC(=O)OCC1c2ccccc2-c2ccccc21)C(=O)O	Active	–	–
O=C(Cc1cc(=O)oc2c3c4c(cc12)CCCN4CCC3)N[C@@H](CCCCNC(=O)OCc1ccccc1)C(=O)O	Active	–	–
Cc1cc(C)cc(C(=O)N(C)[C@H](Cc2ccc(-c3ccccc3)cc2)C(=O)N[C@@H](Cc2c[nH]c3ccccc23)C(=O)O)c1	–	Active	–

Structure (SMILES)	inhibition [1]	inhibition [2]	further results
COc1ccc(CSC[C@H](NC(=O)OCC2c3ccccc3-c3ccccc32)C(=O)O)cc1	Active	–	–
CC(C)(C)Oc1ccc(C[C@H](NC(=O)OCC2c3ccccc3-c3ccccc32)C(=O)O)cc1	Active	–	–
O=C(O)CN(CC(=O)O)Cc1cc2c(cc1O)Oc1cc(O)c(CN(CC(=O)O)CC(=O)O)cc1C21OC(=O)c2ccccc21	–	Active	–
CC(C)(C)OC(=O)NCc1ccc(C[C@@H](NC(=O)OCC2c3ccccc3-c3ccccc32)C(=O)O)cc1	–	Active	–
O=C(NCCCC[C@H](NC(=O)OCC1c2ccccc2-c2ccccc21)C(=O)O)OCC1c2ccccc2-c2ccccc21	inactive	–	–
O=C(O)CN(CC(=O)O)c1ccccc1OCCOc1ccccc1N(CC(=O)O)CC(=O)O	–	Active	–
O=C(Cc1cc(=O)oc2cc(O)ccc12)N[C@@H](CCCCNC(=O)OCc1ccccc1)C(=O)O	Active	–	–
O=C(N[C@@H](CSCc1ccccc1)C(=O)O)OCC1c2ccccc2-c2ccccc21	inactive	–	–
CN(Cc1cnc2nc(N)nc(N)c2n1)c1ccc(C(=O)N[C@@H](CCC(=O)O)C(=O)O)cc1	–	Active	–
O=C(NCCCC[C@H](NC(=O)c1cc(=O)[nH]c2ccccc12)C(=O)O)OCc1ccccc1	inactive	–	–
CN(C)c1ccc2c(CC(=O)N[C@@H](CCCCNC(=O)OCc3ccccc3)C(=O)O)cc(=O)oc2c1	Active	–	–
CN(C)c1ccc2c(CC(=O)NCCCC[C@H](NC(=O)OCC3c4ccccc4-c4ccccc43)C(=O)O)cc(=O)oc2c1	Active	–	–
CCN(CC)c1ccc2c(CC(=O)N[C@@H](CCCCNC(=O)OCc3ccccc3)C(=O)O)cc(=O)oc2c1	Active	–	–
COc1ccc2c(CSC[C@H](NC(=O)OCC3c4ccccc4-c4ccccc43)C(=O)O)cc(=O)oc2c1	Active	Dose-dependent effect	–
O=C(O)[C@@H]1CCCN1C(=O)OCC1c2ccccc2-c2ccccc21	inactive	–	–
O=C(N[C@@H](CS)C(=O)O)OCC1c2ccccc2-c2ccccc21	Active	–	–
